# Published values gathered from unrelated publications.
# Each line is one published result; the experiments were not run side by side.
# CYP2E1: Cytochrome P450 2E1 (CYP2E1, Homo sapiens, UniProt P05181)
SMILES,target or system,test,system,conditions,endpoint,result
Nc1ccc(C=Cc2ccc([125I])cc2)cc1,,,"Swiss mouse, brain","intravenous, 5 µCi, 2 h",tracer uptake,1.12 %ID/g
CCN(CC)C(=O)CN1C(=O)Cc2c([nH]c3ccc(Br)cc23)-c2ccc(Cl)cc21,J774,"cell growth or viability, WST-1",,24 h,CC50,≥ 100 µM
CC1COc2ccccc2N1C(=O)C(Cl)Cl (stereo not drawn),,metabolic stability,"male monkey, liver microsomes","5 µM, pH 7.4",microsomal CLint,900 µL/min/mg
O=C(CN1C(=O)Cc2c([nH]c3ccc(Br)cc23)-c2ccc(Cl)cc21)N1CCNCC1,J774,"cell growth or viability, WST-1",,24 h,CC50,≤ 10 µM
Cn1ccc(COc2cnc(C(N)=O)cc2-c2ccc(O[11CH3])cc2F)n1,,,"male mouse, pancreas","intravenous, 2.5 MBq, 1 h",tracer uptake,5.87 %ID/g
O=c1[nH]c2sc3c(c2c(=O)n1O)CCNC3,HFF,"cell growth or viability, MTS",,"10 µM, 7 days",viability,107%
CC(C)(C)OC(=O)CN1C(=O)Cc2c([nH]c3ccc(Br)cc23)-c2ccc(Cl)cc21,J774,"cell growth or viability, WST-1",,24 h,CC50,≤ 100 µM
Cc1csc2c(=O)n(O)c(=O)[nH]c12,HFF,"cell growth or viability, MTS",,"10 µM, 7 days",viability,122%
Nc1nc(O)c2ncn(COC(CO)CO)c2n1,HFF,"cell growth or viability, ATP luminescence",,,CC50,> 150 µM
O=c1[nH]c2sc(-c3ccc(Cl)cc3)cc2c(=O)n1O,HFF,"cell growth or viability, MTS",,"10 µM, 7 days",viability,101%
C[C@@H](c1ccc2nccn2c1)n1nnc2ncc(-c3cnn(C)c3)nc21,CYP2E1,"enzyme activity, inhibitor","human, liver microsomes",pH 7.4,IC50,100 µM
Cc1c(C(=O)O)sc2[nH]c(=O)n(O)c(=O)c12,HFF,"cell growth or viability, MTS",,"10 µM, 7 days",viability,94%
CCc1cc(/C(C)=N/OCc2ccc(C3CCCCC3)c(C(F)(F)F)c2)ccc1CN1CC(C(=O)O)C1,CYP2E1,"enzyme activity, inhibitor","human, liver microsomes","100 µM, 20 min",inhibition,32.6%
O=c1[nH]c2cc(-c3ccccc3)sc2c(=O)n1O,HFF,"cell growth or viability, MTS",,"10 µM, 7 days",viability,85%
O=C(CCCCCCC(=O)Nc1ccc(CC[18F])cc1)NO,,,"male nude mouse, stomach","intravenous, 2 h, tumour-bearing",tracer uptake,1 %ID/g
